Runt-CBFb FRET – inhibitors of RUNX1 Runt–CBFb binding, primary screen, biochemical, FRET, Cerulean-Runt, Venus-CBFb, uHTS | Cerulean-Runt/Venus-CBFb FRET ratio 530/480, 1 h | AID 1496, 2009 | 0.46% of 220,000 active | Runt-related transcription factor 1 (Homo sapiens) + Core-binding factor subunit beta … | inhibition, % at 20 µM;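 active means inhibition over about 50% at 20 µM in the single-dose screen, limit read from the data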
Target sequence (Q01196 whole entry, looked up): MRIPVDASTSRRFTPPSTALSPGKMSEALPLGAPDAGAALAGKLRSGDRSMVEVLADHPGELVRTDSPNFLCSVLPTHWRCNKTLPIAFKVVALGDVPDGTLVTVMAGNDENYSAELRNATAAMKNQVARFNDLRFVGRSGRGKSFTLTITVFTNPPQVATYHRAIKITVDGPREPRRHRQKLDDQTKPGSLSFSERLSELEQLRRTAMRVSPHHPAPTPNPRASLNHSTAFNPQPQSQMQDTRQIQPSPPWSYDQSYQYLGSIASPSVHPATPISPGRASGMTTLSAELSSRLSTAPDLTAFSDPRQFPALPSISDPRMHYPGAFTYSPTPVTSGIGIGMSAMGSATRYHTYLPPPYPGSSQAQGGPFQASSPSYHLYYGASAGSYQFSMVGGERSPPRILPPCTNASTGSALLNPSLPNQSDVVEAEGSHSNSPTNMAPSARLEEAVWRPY
Target sequence (Q13951 whole entry, looked up): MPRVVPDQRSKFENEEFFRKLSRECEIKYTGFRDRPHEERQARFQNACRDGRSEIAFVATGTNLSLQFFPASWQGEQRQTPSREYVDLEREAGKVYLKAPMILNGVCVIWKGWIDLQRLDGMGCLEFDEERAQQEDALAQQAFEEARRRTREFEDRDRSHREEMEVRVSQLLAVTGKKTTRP
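Reagent – Venus-CBFb binding partner, 100 nM · Assay system – Cerulean-tagged RUNX1 Runt domain (FRET donor) fusion protein · Input – 100 nM per protein · Incubation – two 1 h room-temperature incubations shielded from light · Measured by – FRET fluorescence · Medium – Tris buffer pH 7.5 with salts and BSA · Benchmarks – unlabeled CBFb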
RanGTP-Imp inh – inhibitors of RanGTP-importin-beta interaction, primary screen, biochemical, FRET, CFP-Ran, YFP-importin-beta, homogeneous; Ran GTPase (GTP-bound) - importin-beta complex; cell-free CFP-Ran/YFP-importin-beta FRET ratio; inhibition, % (concentration not given with the values); 1.1% of 300,000 active;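 active means more than half of the replicate wells show a fall in the fluorescence ratio signal beyond about 16%, limit read from the data, passing the limit was not always enough; inconclusive means exactly half of the replicate wells pass the set limit; inactive means fewer than half of replicates pass the limit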
Hck-Nef inh – inhibitors of Nef-activated human Hck kinase, primary screen, biochemical, Z-Lyte FRET, 384-well, Hck-YEEI | Tyrosine-protein kinase HCK (Homo sapiens), P08631 | Recombinant Hck-YEEI plus Nef, Z-Lyte FRET kinase assay | inhibition, % at 20 µM | 0.68% of 220,000 active | AID 463187, 2010;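 active means Hck-Nef kinase inhibition above about 50%, limit read from the data; inactive means inhibition below that limit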
Runt-SMMHC FRET – inhibitors of RUNX1 Runt–CBFb-SMMHC binding, primary screen, biochemical, FRET, Cerulean-Runt, Venus-CBFb-SMMHC, uHTS; Runt-related transcription factor 1 (Homo sapiens) + Core-binding factor subunit beta …; Cerulean-Runt/Venus-CBFb-SMMHC FRET ratio 530/480, 1 h; inhibition, % at 20 µM; 0.74% of 220,000 active; AID 1434, 2008;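 active means mean inhibition across duplicate retests at 20 µM reaching about 50%, limit read from the data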;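 further: inhibitors lower the FRET ratio by blocking Runt binding to CBFb-SMMHC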
Hits are given with their value; – = inactive; ? = inconclusive; · = not tested or not shown; + = active, no number. Most compounds without a hit are left out; they make up all but 1.8% or so of the library.

SMILES	Runt-CBFb FRET	RanGTP-Imp inh	Hck-Nef inh	Runt-SMMHC FRET
COC(=O)CSc1nc2sc3c(c2c(=O)n1-c1ccc(OC)cc1)CCN(C)C3	·	–	·	·
CCC1OC23CCCCC2C(C#N)(C(=N)O3)C1(C#N)C#N (stereo unspecified)	–	27.1	–	–
CCOC(=O)c1cc2c(=O)n3cccc(C)c3nc2n(CCCOC)c1=NC(=O)c1cccnc1	110.4	128.6	–	–
COC(CNC(=O)c1ccc(Cn2c(=S)[nH]c3cc4c(cc3c2=O)OCO4)cc1)OC	–	125.2	–	–
N#Cc1c(NC(=O)C2CC(c3ccccc3Cl)=NO2)sc2c1CCC2 (stereo unspecified)	–	–	–	–
Cc1c(Cc2ccccc2)c(NCCCO)n2c(nc3ccccc32)c1C#N	56.7	?	–	77.6
CCOC(=O)C1CN(S(C)(=O)=O)c2cc(CC(=O)OC)ccc2O1 (stereo unspecified)	–	–	–	–
O=C(Oc1c(CN2CCOCC2)cc(Cl)c2cccnc12)c1ccccc1F	–	33	–	–
COc1ccccc1Nc1nnc(C)c(=O)[nH]1	–	–	–	–
COCCOc1cc2ncnc(N3CCC(C(=O)O)CC3)c2cc1OCCOC	–	–	–	–
COc1ccc(/C=N/Nc2cc(C)nc3ccc(OC)cc23)c(OC)c1	·	20.1	·	·
O=C(O)c1ccc(Nc2ncnc3scc(-c4ccccc4)c23)cc1	–	–	–	–
O=C(CCC1CCCCC1)NCCN1C2=NC[C@H](Cc3ccc(O)cc3)N2C[C@H]1Cc1ccc(O)cc1	–	15.5	–	–
C#CCOc1ccc(C2C(C#N)=C(N)Oc3cc(O)ccc32)cc1 (stereo unspecified)	·	66.5	·	·
CCc1ccc(NC(=O)CCN2C(=O)c3cccnc3C2=O)cc1	–	–	–	–
CCCCCCc1cc2cc(C(=O)OCC)c(=O)oc2cc1O	–	189.5	+	83.7
COc1ccc(C)c2sc(N(CCCN(C)C)C(=O)c3ccc4c(c3)OCCO4)nc12	·	–	·	·
CCn1ncc(/C=N/NS(=O)(=O)c2ccc(Cl)cc2)c1C	–	–	–	–
FC(F)Sc1nc2ccccc2[nH]1	–	–	–	–
CC1(C)CC(=O)C2=C(C1)OC(N)=C(C#N)C2c1ccccc1[N+](=O)[O-] (stereo unspecified)	86	61	–	91
CCc1cc(C(=O)N(C)CC(=O)N(CC(C)C)c2c(N)n(CC(C)C)c(=O)[nH]c2=O)sc1C	·	–	·	·
Cc1ccc(NC2=CC(=O)CC(c3ccc(Cl)cc3)C2)cc1 (stereo unspecified)	–	34.8	–	–
CCOC(=O)C1(Cc2cccc(OC)c2)CCN(Cc2cccnc2)CC1	·	56	–	·
CC(=O)N/C(=C\c1ccccc1)C(=O)OCc1cc(C)ccc1C	·	–	·	·
Cc1cc(NCc2ccccn2)n2c(nc3ccccc32)c1C#N	·	96.5	–	·
SMILES	Runt-CBFb FRET	RanGTP-Imp inh	Hck-Nef inh	Runt-SMMHC FRET
O=C(CNC(=O)c1ccco1)N/N=C/c1cccs1	–	?	–	–
CN1CCc2c(sc3nc(NCCO)n(-c4cccc(Cl)c4)c(=O)c23)C1	·	92.2	·	·
CC1CCN(CC(=O)c2cccs2)CC1	–	–	–	–
Cc1ccc(OCCOCCN(C)C)c(Cl)c1	–	–	–	–
N=c1c(S(=O)(=O)c2ccccc2)cc2c(=O)n3ccccc3nc2n1C1CCCC1	·	144	·	·
CCOC(=O)CN=C/C(C(=O)Nc1nccs1)=C(/C)O	–	–	–	–
Cc1nc2nc(-c3cccs3)cn2nc1C	–	57.0	–	–
Cc1cc(=O)n2ccccc2c1C#N	–	–	–	–
COC(=O)c1c(C(=O)OC)c(-c2ccccc2)n2c1CS(=O)(=O)C2	–	21.5	–	–
O=C(O)CCc1ccc(-c2cccs2)n1CC1CCCO1 (stereo unspecified)	–	18	–	86
Cc1ccc(C)n1-c1nccc(-c2cccs2)n1	–	–	–	–
COc1ccc(CN(Cc2ccc(OC)cc2)S(=O)(=O)c2ccc(-n3cnnn3)c(C)c2)cc1	–	27	–	–
Cc1ccc(S(=O)(=O)NCC(=O)NCC(=O)OCC(=O)N2CC(=O)Nc3ccccc32)cc1C	–	–	–	–
COCCNc1cc(C)c(C#N)c2nc3ccccc3n12	–	24.7	70.4	–
CC1CN(Cc2cc(=O)oc3cc(O)c(Cl)cc23)CC(C)O1 (stereo unspecified)	·	61	·	·
N=c1c(C(=O)NCc2ccco2)cc2c(=O)n3ccccc3nc2n1Cc1ccccc1	–	116.5	–	58.1
O=C(Nc1ccccc1)c1cnc[nH]1	88.9	–	–	–
CCc1ccc(/C=N/NC(=O)c2nnn(-c3nonc3N)c2C(C)C)cc1	·	–	·	·
O=C1N=c2ccccc2=C1c1sc(=S)n(-c2ccc(O)cc2)c1O	–	–	–	–
COc1ccc(C2C3=C(CC(C)(C)CC3=O)N(CCN3CCOCC3)C3=C2C(=O)CC(C)(C)C3)cc1	90.7	71.5	–	81.2
O=C(O)C1CCN(C(=O)CSc2nc3ccccc3s2)CC1	–	–	–	–
N#Cc1cc2c(=O)n3ccccc3nc2n(CC2CCCO2)c1=N (stereo unspecified)	·	·	–	·
CSCC(C)N1CCC(Oc2cccc(C(=O)NCc3ccccn3)c2)CC1 (stereo unspecified)	·	30	·	·

Screening data from PubChem.
